ChEMBL document CHEMBL1122632, “Synthesis and antitumor activity of cis-dichloroplatinum (II)-N-aminated nucleoside complexes” (J Med Chem, 1984)
“And” between values parts separate entries of the source, which are not always exact repeats. Equal entries are not always repeated.

What was measured:
L1210 [1] = assay: In vitro inhibition of L1210 (murine leukemia) cell growth.; type: functional, cell-based, Mus musculus
How it was run: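 L1210 cells (10^5 in 1 mL) were grown in RPMI 1640 with 10% FCS and kanamycin, at 37 °C in CO2, for 48 h. Compounds were heated at 110 °C for 8 h, dissolved in medium and tested at ≥6 concentrations. Viability was scored by 0.17% Trypan blue exclusion against drug-free controls. IC50 was the concentration halving living cell number, taken from the log-probit dose-response curve.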

L1210 [2] = assay: Ratio of median survival time of the mice bearing L1210 cells in treated(T) vs. control(C) at a dose of 10 mg/kg x 2 days; type: functional, organism-based; set-up: dose 10 mg/kg; conditions: Mus musculus
How it was run: (§1)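 (BALB/c × DBA/2)F1 mice (20 g) were implanted ip with 10^4 L1210 cells. Compounds in saline (0.2 mL) were given ip on days 1 and 5; doses above 100 mg/kg were homogenized with Nikkol (7× by weight). Activity was scored as median survival time of treated mice and expressed as T/C, the ratio of treated to control median survival time.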

L1210 [3] = assay: Ratio of median survival time of the mice bearing L1210 cells in treated(T) vs. control(C) at a dose of 100 mg/kg x 2 days; type: functional, organism-based; set-up: dose 100 mg/kg; conditions: Mus musculus; how it was run: as §1
L1210 [4] = assay: Ratio of median survival time of the mice bearing L1210 cells in treated(T) vs. control(C) at a dose of 200 mg/kg x 2 days; type: functional, organism-based; set-up: dose 200 mg/kg; conditions: Mus musculus; how it was run: as §1
L1210 [5] = assay: Ratio of median survival time of the mice bearing L1210 cells in treated(T) vs. control(C) at a dose of 25 mg/kg x 2 days; type: functional, organism-based; set-up: dose 25 mg/kg; conditions: Mus musculus; how it was run: as §1
L1210 [6] = assay: Ratio of median survival time of the mice bearing L1210 cells in treated(T) vs. control(C) at a dose of 300 mg/kg x 2 days; type: functional, organism-based; set-up: dose 300 mg/kg; conditions: Mus musculus; how it was run: as §1
L1210 [7] = assay: Ratio of median survival time of the mice bearing L1210 cells in treated(T) vs. control(C) at a dose of 50 mg/kg x 2 days; type: functional, organism-based; set-up: dose 50 mg/kg; conditions: Mus musculus; how it was run: as §1
L1210 [8] = assay: Median survival time (MST) of mice bearing L1210 cells was determined at a dose of 50 mg/kg x 2 days administered ip.; type: functional, organism-based; set-up: dose 50 mg/kg; conditions: Mus musculus; how it was run: as §1
L1210 [9] = assay: Median survival time (MST) of mice bearing L1210 cells was determined at a dose of 25 mg/kg x 2 days administered ip.; type: functional, organism-based; set-up: dose 25 mg/kg; conditions: Mus musculus; how it was run: as §1
L1210 [10] = assay: Median survival time (MST) of mice bearing L1210 cells was determined at a dose of 100 mg/kg x 2 days administered ip.; type: functional, organism-based; set-up: dose 100 mg/kg; conditions: Mus musculus; how it was run: as §1
L1210 [11] = assay: Median survival time (MST) of mice bearing L1210 cells was determined at a dose of 200 mg/kg x 2 days administered ip.; type: functional, organism-based; set-up: dose 200 mg/kg; conditions: Mus musculus; how it was run: as §1
L1210 [12] = assay: Median survival time (MST) of mice bearing L1210 cells was determined at a dose of 300 mg/kg x 2 days administered ip.; type: functional, organism-based; set-up: dose 300 mg/kg; conditions: Mus musculus; how it was run: as §1
L1210 [13] = assay: Median survival time (MST) of mice bearing L1210 cells was determined at a dose of 10 mg/kg x 2 days administered ip.; type: functional, organism-based; set-up: dose 10 mg/kg; conditions: Mus musculus; how it was run: as §1
Mus musculus [14] = assay: Blood urea nitrogen values in ICR mice after intraperitoneal administration at an equivalent molar dose of the LD50 of […](13 mg/kg) on day 3; type: functional, organism-based
How it was run: (§2)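 ICR mice (25-30 weeks, 39 ± 4 g), 5-6 per group, given one ip dose of 0.043 mmol/kg, equimolar to 13 mg/kg cis-DDP. On days 3, 6 and 9, blood was drawn from the heart under ether anesthesia and stored frozen. BUN was measured later by a modified urease indophenol method. Results are mean ± SD, mg/100 mL blood, compared with untreated controls.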

Mus musculus [15] = assay: Blood urea nitrogen values in ICR mice after intraperitoneal administration at an equivalent molar dose of the LD50 of […](13 mg/kg) on day 6; type: functional, organism-based; how it was run: as §2
Mus musculus [16] = assay: Blood urea nitrogen values in ICR mice after intraperitoneal administration at an equivalent molar dose of the LD50 of […](13 mg/kg) on day 9; type: functional, organism-based; how it was run: as §2
Mus musculus [17] = assay: Effect on body weight in ICR mice was determined after intraperitoneal administration on day 3; type: functional, organism-based
How it was run: (§3)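 ICR mice (25-30 weeks, 39 ± 4 g), 5-6 per group, given one ip dose of 0.043 mmol/kg, equimolar to 13 mg/kg cis-DDP. Body and kidney weights were taken on days 3, 6 and 9 and compared with untreated controls. Weights are paired, mean ± SD.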

Mus musculus [18] = assay: Effect on body weight in ICR mice was determined after intraperitoneal administration on day 6; type: functional, organism-based; how it was run: as §3
Mus musculus [19] = assay: Effect on body weight in ICR mice was determined after intraperitoneal administration on day 9; type: functional, organism-based; how it was run: as §3
Mus musculus [20] = assay: Effect on kidney weight in ICR mice was determined after intraperitoneal administration on day 3; type: functional, organism-based; how it was run: as §3
Mus musculus [21] = assay: Effect on kidney weight in ICR mice was determined after intraperitoneal administration on day 6; type: functional, organism-based; how it was run: as §3
Mus musculus [22] = assay: Effect on kidney weight in ICR mice was determined after intraperitoneal administration on day 9; type: functional, organism-based; how it was run: as §3
L1210 [23] = assay: Ratio of median survival time of the mice bearing L1210 cells in treated(T) vs. control(C) at a dose of 600 mg/kg x 2 days; type: functional, organism-based; set-up: dose 600 mg/kg; conditions: Mus musculus; how it was run: as §1
L1210 [24] = assay: Ratio of median survival time of the mice bearing L1210 cells in treated(T) vs. control(C) at a dose of 900 mg/kg x 2 days; type: functional, organism-based; set-up: dose 900 mg/kg; conditions: Mus musculus; how it was run: as §1
L1210 [25] = assay: Median survival time (MST) of mice bearing L1210 cells was determined at a dose of 600 mg/kg x 2 days administered ip.; type: functional, organism-based; set-up: dose 600 mg/kg; conditions: Mus musculus; how it was run: as §1
L1210 [26] = assay: Median survival time (MST) of mice bearing L1210 cells was determined at a dose of 900 mg/kg x 2 days administered ip.; type: functional, organism-based; set-up: dose 900 mg/kg; conditions: Mus musculus; how it was run: as §1
L1210 [27] = assay: Ratio of median survival time of the mice bearing L1210 cells in treated(T) vs. control(C) at a dose of 800 mg/kg x 2 days; type: functional, organism-based; set-up: dose 800 mg/kg; conditions: Mus musculus; how it was run: as §1
L1210 [28] = assay: Median survival time (MST) of mice bearing L1210 cells was determined at a dose of 800 mg/kg x 2 days administered ip.; type: functional, organism-based; set-up: dose 800 mg/kg; conditions: Mus musculus; how it was run: as §1
Mus musculus [29] = assay: Blood urea nitrogen values in ICR mice after intraperitoneal administration at an equivalent molar dose of the LD50 of […](13 mg/kg) on day 9; All death; type: functional, organism-based; how it was run: as §2
Mus musculus [30] = assay: Effect on body weight in ICR mice was determined after intraperitoneal administration on day 9; All death; type: functional, organism-based; how it was run: as §3

| IC50 (L1210 [1]; l1210) | IC50 (L1210 [1]; l1210, read-out: IC50) | Compound | T/C (L1210 [3]) | T/C (L1210 [4]) | T/C (L1210 [5]) | T/C (L1210 [7]) | MST (L1210 [8]) | MST (L1210 [9]) | MST (L1210 [10]) | MST (L1210 [11]) | Blood urea nitrogen (Mus musculus [14]) | Blood urea nitrogen (Mus musculus [15]) | Body weight (Mus musculus [17]) | Body weight (Mus musculus [18]) | Kidney weight (Mus musculus [20]) | Kidney weight (Mus musculus [21]) | also measured |
| --- | --- | --- | --- | --- | --- | --- | --- | --- | --- | --- | --- | --- | --- | --- | --- | --- | --- |
| 64 µg/mL | 122 µM | 3-aminocytidine-dichloroplatinum (II) [listing 1 of 2 here] |  |  |  |  |  |  |  |  |  |  |  |  |  |  |  |
|  |  | 3-aminocytidine-dichloroplatinum (II) [listing 2 of 2 here] | 131% | 138% | 125% | 125% | 10 days | 10 days | 10.5 days | 11 days | 22 mg 100ml-1 | 26.3 mg 100ml-1 | 35.6 | 39.9 | 545 | 637 | T/C (L1210 [2]): 119%; T/C (L1210 [6]): 138%; MST (L1210 [12]): 11 days; MST (L1210 [13]): 9.5 days; Blood urea nitrogen (Mus musculus [16]): 28.7 mg 100ml-1; Body weight (Mus musculus [19]): 36.5; Kidney weight (Mus musculus [22]): 571 |
| 4.9 µg/mL | 8.96 µM | 3-aminotubercidin-dichloroplatinum (II) [listing 1 of 2 here] |  |  |  |  |  |  |  |  |  |  |  |  |  |  |  |
|  |  | 3-aminotubercidin-dichloroplatinum (II) [listing 2 of 2 here] | 144% | 144% | 125% | 131% | 10.5 days | 10 days | 11.5 days | 11.5 days | 24 mg 100ml-1 | 22.8 mg 100ml-1 | 38.4 | 39.4 | 587 | 686 | T/C (L1210 [2]): 112%; T/C (L1210 [6]): 150%; T/C (L1210 [23]): 156%; T/C (L1210 [24]): 156%; MST (L1210 [25]): 12.5 days; MST (L1210 [26]): 12.5 days; MST (L1210 [12]): 12 days; MST (L1210 [13]): 9 days; Blood urea nitrogen (Mus musculus [16]): 26.3 mg 100ml-1; Body weight (Mus musculus [19]): 40; Kidney weight (Mus musculus [22]): 750 |
|  |  | 5-amino-1-beta-D-ribofuranosylimidazole-4-carboxamide-dichloroplatinum (II) | 111% | 122% | 100% | 100% | 9 days | 9 days | 10 days | 11 days |  |  |  |  |  |  | T/C (L1210 [27]): 125%; MST (L1210 [28]): 10 days |
|  |  | Nc1ncnc2c1ccn2[C@@H]1O[C@H](CO)[C@@H](O)[C@H]1O [TUBERCIDIN] |  |  |  |  |  |  |  |  |  |  |  |  |  |  | IC50 (L1210 [1]; Mus musculus, L1210, read-out: IC50): 0.018 µg/mL and 67.7 nM |
| 0.19 µg/mL | 0.633 µM | CISPLATIN [listing 1 of 2 here] |  |  |  |  |  |  |  |  |  |  |  |  |  |  |  |
|  |  | CISPLATIN [listing 2 of 2 here] |  |  |  |  |  |  |  |  | 37 mg 100ml-1 | 45.3 mg 100ml-1 | 34 | 31 | 599 | 555 | Blood urea nitrogen (Mus musculus [29]): All death; Body weight (Mus musculus [30]): All death |
